Activity calls are given as the source filed them. The calls are words filed in the database; no cut-off is given here.
How the values were obtained:
MDA-MB-468 [1] = experiment: Reduction in Mcl1 level in human MDA-MB-468 cells at 10 uM; type: functional, cell-based
Summary of the method: (§1)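 Human MDA-MB-468 breast cancer cells were exposed to the derivatives at 3 μM, and some at up to 10 μM. Cells were then processed for western blotting. Read-outs were Mcl-1 protein level and caspase 3 cleavage, used as the apoptosis marker.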

MDA-MB-468 [2] = experiment: Induction of apoptosis in human MDA-MB-468 cells assessed as caspase 3 activity at 10 uM for 16 hrs; type: functional, cell-based; summary of the method: as §1
[3] = target: Induced myeloid leukemia cell differentiation protein Mcl-1/Bcl-2-like protein 11 (Homo sapiens, UniProt Q07820); experiment: Inhibition of Mcl1/Bim (unknown origin) by ELISA; type: protein assay
Sequence of Induced myeloid leukemia cell differentiation protein Mcl-1/Bcl-2-like protein 11 (Q07820 whole entry): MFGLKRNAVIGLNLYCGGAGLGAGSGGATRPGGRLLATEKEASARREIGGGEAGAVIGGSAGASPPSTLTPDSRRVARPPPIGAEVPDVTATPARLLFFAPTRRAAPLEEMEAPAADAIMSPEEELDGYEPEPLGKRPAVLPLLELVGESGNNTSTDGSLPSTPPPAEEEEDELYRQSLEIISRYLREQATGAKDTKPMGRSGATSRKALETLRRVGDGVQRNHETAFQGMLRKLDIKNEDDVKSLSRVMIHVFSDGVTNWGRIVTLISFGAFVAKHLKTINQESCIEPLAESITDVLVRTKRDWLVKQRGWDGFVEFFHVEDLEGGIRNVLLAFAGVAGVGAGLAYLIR
Sequence of Induced myeloid leukemia cell differentiation protein Mcl-1/Bcl-2-like protein 11 (O43521 whole entry, further chain): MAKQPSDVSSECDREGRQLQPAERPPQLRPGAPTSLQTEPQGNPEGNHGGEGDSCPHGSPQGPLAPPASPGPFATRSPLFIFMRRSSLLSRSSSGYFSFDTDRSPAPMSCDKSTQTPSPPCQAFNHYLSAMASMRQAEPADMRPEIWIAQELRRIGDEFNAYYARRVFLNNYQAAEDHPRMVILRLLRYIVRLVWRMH

[4] = target: Bcl-xL/Bcl-2-like protein 11 (Homo sapiens, UniProt Q07817); experiment: Inhibition of Bcl-xL/Bim (unknown origin) by ELISA; type: protein assay
Sequence of Bcl-xL/Bcl-2-like protein 11 (Q07817 whole entry): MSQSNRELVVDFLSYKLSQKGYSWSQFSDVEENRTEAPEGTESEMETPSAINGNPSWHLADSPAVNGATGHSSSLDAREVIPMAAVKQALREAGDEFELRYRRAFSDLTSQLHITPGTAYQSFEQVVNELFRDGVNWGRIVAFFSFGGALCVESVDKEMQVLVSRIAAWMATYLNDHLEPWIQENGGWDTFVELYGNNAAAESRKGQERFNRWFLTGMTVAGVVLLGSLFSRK
Sequence of Bcl-xL/Bcl-2-like protein 11 (O43521 whole entry, further chain): as the sequence (O43521 whole entry, further chain) above

MDA-MB-468 [5] = experiment: Induction of apoptosis in human MDA-MB-468 cells assessed as caspase 3 activity at 3 uM for 16 hrs
MDA-MB-468 [6] = experiment: Reduction in Mcl1 level in human MDA-MB-468 cells at 3 uM; type: functional, cell-based; summary of the method: as §1

Row | SMILES | Activity (MDA-MB-468 [1]) | Activity (MDA-MB-468 [2]) | IC50 [3] [µM] | IC50 [4] [µM] | Activity (MDA-MB-468 [5]) | Activity (MDA-MB-468 [6])
1 | O=C(c1ccc(P(=O)(O)O)cc1O)c1[nH]c(Cl)c(Cl)c1-n1c(C(=O)c2ccc(P(=O)(O)O)cc2O)cc(Cl)c1Cl | inactive | inactive |  |  |  | 
2 | O=C(c1ccc(-c2cn(Cc3ccccc3)nn2)cc1O)c1[nH]c(Cl)c(Cl)c1-n1c(C(=O)c2ccc(-c3cn(Cc4ccccc4)nn3)cc2O)cc(Cl)c1Cl | inactive | inactive | 3.3 | 1.6 |  | 
3 | CC(C)(C)OC(=O)Cn1cc(-c2ccc(C(=O)c3[nH]c(Cl)c(Cl)c3-n3c(C(=O)c4ccc(-c5cn(CC(=O)OC(C)(C)C)nn5)cc4O)cc(Cl)c3Cl)c(O)c2)nn1 | inactive | inactive | 5.1 | 8.1 |  | 
4 | O=C(c1ccccc1O)c1[nH]c(Cl)c(Cl)c1-n1c(C(=O)c2ccc(F)cc2O)cc(Cl)c1Cl | Active |  | 9.6 | 21.3 | Active | 
5 | O=C(c1ccccc1O)c1[nH]c(Cl)c(Cl)c1-n1c(C(=O)c2c(O)cccc2F)cc(Cl)c1Cl | inactive | inactive | 13.1 | 43.7 |  | 
6 | O=C(c1ccc(OS(=O)(=O)C(F)(F)F)cc1O)c1[nH]c(Cl)c(Cl)c1-n1c(C(=O)c2ccccc2O)cc(Cl)c1Cl | Active |  | 1 | 2.1 | Active | 
7 | O=C(c1ccccc1O)c1[nH]c(Cl)c(Cl)c1-n1c(C(=O)c2cc(Cl)ccc2O)cc(Cl)c1Cl | inactive |  | 3.9 | 18.3 | inactive | 
8 | COc1ccccc1C(=O)c1[nH]c(Cl)c(Cl)c1-n1c(C(=O)c2ccc(Cl)cc2OC)cc(Cl)c1Cl | inactive | inactive | 8 | 9.5 |  | 
9 | O=C(c1ccc(-c2cn(-c3ccccc3)nn2)cc1O)c1[nH]c(Cl)c(Cl)c1-n1c(C(=O)c2ccc(-c3cn(-c4ccccc4)nn3)cc2O)cc(Cl)c1Cl |  |  | 1.5 | 0.8 |  | 
10 | O=C(c1ccccc1O)c1[nH]c(Cl)c(Cl)c1-n1c(C(=O)c2cc(F)ccc2O)cc(Cl)c1Cl | Active | Active | 8.9 | 13.3 |  | 
11 | O=C(c1ccccc1O)c1[nH]c(Cl)c(Cl)c1-n1c(C(=O)c2ccccc2O)cc(Cl)c1Cl |  |  |  | 16.4 |  | 
12 | CCCCCCCCn1cc(-c2ccc(C(=O)c3[nH]c(Cl)c(Cl)c3-n3c(C(=O)c4ccc(-c5cn(CCCCCCC)nn5)cc4O)cc(Cl)c3Cl)c(O)c2)nn1 |  |  | 0.6 | 0.5 |  | 
13 | CC(C)(C)OC(=O)Cn1cc(-c2cc(O)c(C(=O)c3[nH]c(Cl)c(Cl)c3-n3c(C(=O)c4cc(Cl)c(-c5cn(CC(=O)OC(C)(C)C)nn5)cc4O)cc(Cl)c3Cl)cc2Cl)nn1 |  |  | 1.6 | 14 |  | 
14 | O=C(O)CSc1ccc(C(=O)c2[nH]c(Cl)c(Cl)c2-n2c(C(=O)c3ccc(SCC(=O)O)cc3O)cc(Cl)c2Cl)c(O)c1 | inactive | inactive |  | > 100 |  | 
15 | O=C(O)Cn1cc(-c2cc(O)c(C(=O)c3[nH]c(Cl)c(Cl)c3-n3c(C(=O)c4cc(Cl)c(-c5cn(CC(=O)O)nn5)cc4O)cc(Cl)c3Cl)cc2Cl)nn1 | inactive | inactive |  | > 50 |  | 
16 | Cc1cc(O)c(C(=O)c2[nH]c(Cl)c(Cl)c2-n2c(C(=O)c3cc(Cl)c(C)cc3O)cc(Cl)c2Cl)cc1Cl | Active |  |  |  | Active | 

Row | SMILES | Activity (MDA-MB-468 [1]) | Activity (MDA-MB-468 [2]) | IC50 [3] [µM] | IC50 [4] [µM] | Activity (MDA-MB-468 [5]) | Activity (MDA-MB-468 [6])
17 | COc1ccccc1C(=O)c1c(-n2c(C(=O)c3ccccc3OC)cc(Cl)c2Cl)c(Cl)c(Cl)n1C |  |  | 15.5 | 64.9 |  | 
18 | CCc1ccc(C(=O)c2[nH]c(Cl)c(Cl)c2-n2c(C(=O)c3ccc(CC)cc3O)cc(Cl)c2Cl)c(O)c1 | Active |  |  |  | Active | 
19 | O=C(c1ccccc1O)c1[nH]c(Cl)c(Cl)c1-n1c(C(=O)c2ccc(Cl)cc2O)cc(Cl)c1Cl | Active | Active | 6.5 | 9.2 |  | 
20 | O=C(c1ccccc1O)c1[nH]c(Cl)c(Cl)c1-n1c(C(=O)c2cccc(Cl)c2O)cc(Cl)c1Cl |  |  | 4.1 | 10.1 |  | 
21 | CCOC(=O)CSc1ccc(C(=O)c2[nH]c(Cl)c(Cl)c2-n2c(C(=O)c3ccc(SCC(=O)OCC)cc3O)cc(Cl)c2Cl)c(O)c1 |  |  |  |  |  | inactive
22 | C#Cc1ccc(C(=O)c2[nH]c(Cl)c(Cl)c2-n2c(C(=O)c3ccc(C#C)cc3O)cc(Cl)c2Cl)c(O)c1 | Active |  |  |  | Active | 
23 | O=C(c1ccc(-c2cn(C3CCCCC3)nn2)cc1O)c1[nH]c(Cl)c(Cl)c1-n1c(C(=O)c2ccc(-c3cn(C4CCCCC4)nn3)cc2O)cc(Cl)c1Cl | inactive | inactive | 1.4 | 3.8 |  | 
24 | CCOC(=O)Cn1cc(-c2ccc(C(=O)c3[nH]c(Cl)c(Cl)c3-n3c(C(=O)c4ccc(-c5cn(CC(=O)OCC)nn5)cc4O)cc(Cl)c3Cl)c(O)c2)nn1 | inactive | inactive |  | > 100 |  | 
25 | O=C(c1ccc(O)cc1O)c1[nH]c(Cl)c(Cl)c1-n1c(C(=O)c2ccc(O)cc2O)cc(Cl)c1Cl | inactive | inactive | 39.5 | > 50 |  | 
26 | O=C(c1ccc(C(F)(F)F)cc1O)c1[nH]c(Cl)c(Cl)c1-n1c(C(=O)c2ccc(C(F)(F)F)cc2O)cc(Cl)c1Cl | Active |  | 8.1 | 9.7 | Active | 
27 | C=Cc1ccc(C(=O)c2[nH]c(Cl)c(Cl)c2-n2c(C(=O)c3ccc(C=C)cc3O)cc(Cl)c2Cl)c(O)c1 | Active |  | 3.7 | 3.5 | Active | 
28 | CCOC(=O)Cn1cc(-c2cc(O)c(C(=O)c3[nH]c(Cl)c(Cl)c3-n3c(C(=O)c4cc(Cl)c(-c5cn(CC(=O)OCC)nn5)cc4O)cc(Cl)c3Cl)cc2Cl)nn1 | inactive | inactive |  | > 100 |  | 
29 | CC1(C)CCC(c2ccc(Cl)cc2)=C(CN2CCN(c3ccc(C(=O)NS(=O)(=O)c4ccc(N[C@H](CCN5CCOCC5)CSc5ccccc5)c(S(=O)(=O)C(F)(F)F)c4)cc3)CC2)C1 |  |  |  |  |  | inactive
30 | Cn1c(Cl)c(Cl)c(-n2c(C(=O)c3ccccc3O)cc(Cl)c2Cl)c1C(=O)c1ccccc1O |  |  | > 100 | 7.9 |  | 
31 | O=C(c1cc(Cl)c(O)cc1O)c1[nH]c(Cl)c(Cl)c1-n1c(C(=O)c2cc(Cl)c(O)cc2O)cc(Cl)c1Cl | inactive | inactive | 10.7 | > 50 |  | 
32 | O=C(O)Cn1cc(-c2ccc(C(=O)c3[nH]c(Cl)c(Cl)c3-n3c(C(=O)c4ccc(-c5cn(CC(=O)O)nn5)cc4O)cc(Cl)c3Cl)c(O)c2)nn1 | inactive | inactive |  | > 50 |  | 
